HCV NS3 hel inh: inhibitors of HCV NS3 helicase, primary screen, biochemical, Cy5 molecular beacon fluorescence; Hepatitis C virus NS3 helicase; NS3 helicase DNA unwinding; inhibition, % at 10.9 µM; 0.56% of 290,000 active;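 active = inhibition above the mean of all tested compounds plus 3 SD, set per campaign, cut at about 35% in these data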;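 also: 0% = DMSO wells and 100% = thioflavine S control wells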
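Material: hepatitis C virus NS3 helicase domain fragment enzyme; measured by: Cy5 fluorescence, 0 and 60 min reads; control set: DMSO and thioflavine S; incubation: 60 min unwinding reaction at 25 °C after ATP addition; read-out basis: % inhibition from 60/0 min fluorescence ratio, DMSO 0%, thioflavine S 100%; repeats: singlicate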
PABP polyA inh: PABP poly(A) RNA binding inhibitors, primary screen, biochemical, fluorescence polarization, uHTS. 1% of 290,000 active. Polyadenylate-binding protein 1 (Homo sapiens), P11940. inhibition, % at 35 µM. AID 2014, 2009;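 also: calls also rest on retests at 20 µM and on dose response follow-up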
ZTA counter: ZTA (EBV) inhibition in EBNA-1 counter-screen; P03206; ZTA-DNA binding, fluorescence polarization; inhibition, % at 11 µM; 0.15% of 320,000 active; in the data active = inhibition above about 33%
Target sequence (P03206 whole entry, looked up): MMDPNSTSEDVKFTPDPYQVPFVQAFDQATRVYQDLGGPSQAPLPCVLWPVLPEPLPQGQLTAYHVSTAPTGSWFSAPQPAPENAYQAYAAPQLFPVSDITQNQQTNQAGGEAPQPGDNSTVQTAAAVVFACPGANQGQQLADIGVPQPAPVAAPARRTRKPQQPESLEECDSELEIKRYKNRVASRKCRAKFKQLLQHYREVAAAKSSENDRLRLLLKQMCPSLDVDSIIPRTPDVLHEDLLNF
eIF4H FP inh: human eIF4H binding inhibitors, primary screen, translation initiation inhibitor project, biochemical, uHTS, fluorescence polarization; Eukaryotic translation initiation factor 4H (Homo sapiens), Q15056; eIF4H fluorescence polarization binding assay; inhibition, % at 35 µM; 0.94% of 290,000 active; AID 2012, 2009;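 also: calls also rest on retests at 20 µM and on dose response follow-up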
EBNA-1 inhibitor: EBNA-1 DNA-binding inhibitors, primary screen, biochemical, fluorescence polarization; inhibition, % at 14.8 µM; 0.34% of 300,000 active; AID 1950, 2009; in the data active = inhibition above about 28%
MLLE-PAM2 inh: inhibitors of PABP1 MLLE–PAM2 peptide binding, primary screen, biochemical, fluorescence polarization, FITC-PAM2, GST-MLLE; Polyadenylate-binding protein 1 (Homo sapiens), P11940; inhibition, % at 20 µM; 0.36% of 360,000 active; AID 588489, 2011; in the data active = inhibition above about 35%, passing the limit was not always enough;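 also: plate controls were DMSO wells with GST-MLLE for no effect and wells lacking GST-MLLE protein for full effect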
* = called active by the depositor; ? = inconclusive; · = no result shown; + = active, no number. This is a sample that favours compounds with a hit; in the whole collection about 2.1% have one here. Unless noted, no rule for the calls is given here.

SMILES | HCV NS3 hel inh | PABP polyA inh | ZTA counter | eIF4H FP inh | EBNA-1 inhibitor | MLLE-PAM2 inh
O=C(Nc1cccc(S(=O)(=O)N2CCCC2)c1)c1ccncc1 | -2 | 7 | 8 | -4 | -1 | -5
O=S(=O)(NCCSCc1ccc(Cl)cc1Cl)c1ccc2c(c1)OCCO2 | -22 | 1 | 9 | 4 | -2 | 4
Cc1c(C(=O)OCC[N+]2(C)CCCCC2)oc2ccccc12 | -8 | 55* | 4 | 4 | 3 | -103
Cc1oc2cc(OC(C)C(=O)O)ccc2c(=O)c1Oc1ccccc1 (stereo not given) | -3 | 3 | -25 | -6 | -3 | -12
N#Cc1c(NC(=O)CN2CCCCC2)sc2c1CCC2 | 1 | 66 | 5 | 45* | -16 | 24
Fc1ccc(CSc2nc3ccccc3[nH]2)c2ccccc12 | -5 | -1 | -7 | -8 | -10 | 4
NC(=O)c1sc2nc3c(c(-c4ccco4)c2c1N)CCCC3 | 10 | 12 | -5 | 10 | 2 | 18
COCCNC(=O)CCCCCNS(=O)(=O)c1ccc(C)cc1 | 2 | -1 | 15 | -5 | 9 | 3
CCOC(=O)N1CCN(C(=O)c2ccc(C)c(S(=O)(=O)N3CCCCC3)c2)CC1 | 10 | -1 | -11 | 1 | -4 | -6
CC(=O)c1ccc(OCCCC(=O)NC2=NCCS2)cc1 | 5 | 0 | 6 | 7 | 6 | 39*
CC(C)Cc1nnc(NC(=O)c2cc3c(s2)CCC3)s1 | 6 | 16 | -13 | 54* | 1 | -24
COc1cc(C(=O)N[C@H](C(=O)NC(C)C23CC4CC(CC(C4)C2)C3)C(C)C)cc(OC)c1OC (stereo not given in full) | 8 | -4 | -2 | 2 | 8 | -8
CN(C)CCN(Cc1ccc(Cl)cc1)c1ccccn1 | -16 | 4 | 3 | 2 | 1 | 2
CCN(CC)C(=O)NC1CC(=O)N(c2ccc(OC)cc2)C1 (stereo not given) | 4 | 4 | -4 | 7 | -6 | -9
COc1ccc(C(=O)Nc2ccc(C(=O)OCC(=O)c3ccccc3)cc2)cc1 | 5 | -3 | -6 | -8 | -7 | 8
Cc1ccc(C(=O)O)cc1-c1ccc(/C=C2/NC(=O)N(c3ccccc3)C2=O)o1 | 16 | 79* | 10 | 79* | 13 | -14
CCCCN(C=O)c1c(CC)nc2ccc(C(=O)NCc3ccc4c(c3)OCO4)cn12 | · | · | · | · | · | 9
COc1ccc(NS(=O)(=O)c2c(C(=O)N3CCCCCC3)c(C)n(C)c2C)cc1OC | -3 | -6 | -10 | 1 | 1 | 1
C[C@H](CO)N1C[C@H](C)[C@@H](CN(C)C(=O)CC2CC2)Oc2cc(Br)ccc2S1(=O)=O | · | · | · | · | · | 0
CN1/C(=C\C(=O)c2ccco2)C(C)(C)c2ccccc21 | -5 | ? | 147* | ? | 39* | -30
COCC1CCCN(Cc2cn(Cc3ccccc3)nc2-c2cc3ccccc3o2)C1 (stereo not given) | -40 | -6 | 17 | 0 | -3 | 3
Cc1cc(C(=O)COC(=O)C(C)NC(N)=O)c(C)n1Cc1ccco1 (stereo not given) | 12 | -3 | -18 | 26 | -4 | 4
Nc1ccccc1Sc1nc2ccccc2[nH]1 | 5 | 4 | -6 | 9 | -7 | 39*
COc1ccccc1CNC(=O)C(C)n1cccc1C(=O)c1ccccc1 (stereo not given) | 7 | · | -6 | · | -14 | -2
COc1ccc2nc(Cl)c(C3CC(c4ccco4)=NN3C(=O)CCC(=O)O)cc2c1 (stereo not given) | 21 | 4 | -4 | 92* | -2 | -2
SMILES | HCV NS3 hel inh | PABP polyA inh | ZTA counter | eIF4H FP inh | EBNA-1 inhibitor | MLLE-PAM2 inh
Cc1nc(NC(N)=S)sc1C(=O)Nc1ccccc1 | 5 | -2 | 14 | 1 | -1 | 41*
O=C(COC(=O)CCc1c[nH]c(=O)[nH]1)Nc1ccccc1 | 0 | 15 | 3 | 26 | 3 | 53*
CC1CN=C(NC(=O)c2cccc([N+](=O)[O-])c2)S1 (stereo not given) | 4 | 10 | 18 | 9 | -3 | 42*
CCc1ccc(NC(=O)c2noc3c2CCC3)cc1 | 15 | 44 | 6 | 83 | -12 | 4
COc1ccc(/C=C2\SC(=S)N(C(Cc3ccccc3)C(=O)O)C2=O)cc1 (stereo not given) | 35 | -8 | · | -1 | · | 12
COC(=O)C1=NN(C(=O)c2cccc(Br)c2)C(O)(c2ccc(Cl)cc2)C1 (stereo not given) | 9 | 1 | 2 | 58* | 9 | -59
O=C(N/N=C/c1ccc(F)cc1)c1cc(-c2ccco2)nc2ccccc12 | 39* | 51* | 5 | 90* | 11 | -18
C[n+]1ccccc1/C=C/c1ccc2ncccc2c1 | -6 | 58* | · | 10 | · | -101
CN1CCN(S(=O)(=O)c2ccc(NC(=S)NC(=O)C(C)(C)C)cc2)CC1 | -5 | -10 | -4 | -3 | 2 | 40*
CCn1c(CNC(=O)c2cccc(C)c2)nnc1SCC(=O)NC1CCCC1 | 4 | -10 | 4 | -17 | -15 | 4
NS(=O)(=O)c1ccc2c(c1)C1C=CCC1C(C1CC=CCC1)N2 (stereo not given) | 15 | 82* | -10 | 53* | -7 | 0
O=C1CC(c2ccco2)CC(O)=C1C=NCC1CCNCC1 (stereo not given) | 0 | 52* | -1 | 94* | -9 | 24
Cc1ccc(OCC(O)CN2CCN(c3ccc(C)cc3)CC2)cc1 (stereo not given) | 10 | 7 | -15 | -2 | -4 | 8
CN(Cc1ccccc1)C1=CC(=[N+]2CCCCC2)CC(C)(C)C1 | 2 | 51* | 16 | -10 | -3 | -125
Cc1cccc(OCCN2C(=O)C(=O)c3cccc(C)c32)c1 | -6 | 74 | 8 | 1.1* | 2 | -6
CC1=NN(c2ccccc2)C(=O)C1C(=S)SC1CC(=O)NC1=O (stereo not given) | · | · | · | · | · | 49*
COc1ccc(CCNC(=O)C2CCC(CNS(=O)(=O)c3ccc(F)cc3)CC2)cc1OC (stereo not given) | 0 | 8 | 7 | -11 | -3 | -6
COc1cc(/C=C/C(=O)O)cc(S(=O)(=O)Nc2cccc(SC)c2)c1OC | 11 | -3 | -20 | -4 | -2 | -2
